Source: ChEMBL document CHEMBL5724801, “EUbOPEN Chemogenomics Library - Multiplex” (2024)
“And” between values parts separate entries of the source, which are not always exact repeats. Equal values may be shown once.

System: Fibroblast
Assay: Multiplex assay against human fibroblast
Assay type: toxicity, cell-based
Method in brief: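 On a CQ1 microscope at 37°C and 5% CO2, live cells were imaged after compound addition. They had been stained at seeding with Hoechst33342, BioTracker Green Microtubule Cytoskeleton Dye, MitoTracker Red and Annexin V Alexa Fluor 680. CellPathfinder machine-learning gating assigned cells to Hoechst high-intensity objects or normal cells, normal cells to healthy, pyknosed or fragmented nuclei, and pyknosed cells to mitotic or apoptotic. Tubulin, mitochondrial-mass and membrane-permeability phenotypes are per cents of healthy-nucleus cells.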

[1] = 12 h, 1 µM, compound concentration 1 uM
[2] = 12 h, 10 µM, compound concentration 10 uM
[3] = 24 h, 1 µM, compound concentration 1 uM
[4] = 24 h, 10 µM, compound concentration 10 uM
[5] = 48 h, 1 µM, compound concentration 1 uM
[6] = 48 h, 10 µM, compound concentration 10 uM

## COc1ccc(CC(=O)NC(N/C(=N/C#N)Nc2cccc3ncccc23)C(C)(C)C)cc1OC (stereo not drawn)
[1]
  Population Fragmented Nuclei (%): 9.24% and 8.25%
  Population Healthy Nuclei (%): 64.67% and 81.55%
  Population Hoechst High Intensity Objects (%): 0%
  Population Membrane Permeable-Phenotype (%): 1.68% and 2.98%
  Population Mitochondria Different-Phenotype (%): 8.4% and 6.55%
  Population Mitotic Cells (%): 95.83% and 85.71%
  Population Normal (%): 100%
  Population Pyknosed Nuclei (%): 26.09% and 10.19%
  Population Tubulin-Different-Phenotype (%): 12.61% and 16.67%
  Total Cell Count: 184 and 206
[2]
  Population Apoptotic (%): 10.96% and 24.49%
  Population Fragmented Nuclei (%): 7.46% and 8.67%
  Population Healthy Nuclei (%): 56.22% and 63.01%
  Population Hoechst High Intensity Objects (%): 0%
  Population Membrane Permeable-Phenotype (%): 9.73% and 2.75%
  Population Mitochondria Different-Phenotype (%): 7.96% and 16.51%
  Population Mitotic Cells (%): 89.04% and 75.51%
  Population Normal (%): 100%
  Population Pyknosed Nuclei (%): 36.32% and 28.32%
  Population Tubulin-Different-Phenotype (%): 26.55% and 38.53%
  Total Cell Count: 201 and 173
[3]
  Population Fragmented Nuclei (%): 11.21% and 6.25%
  Population Healthy Nuclei (%): 68.16% and 81.25%
  Population Hoechst High Intensity Objects (%): 0%
  Population Membrane Permeable-Phenotype (%): 3.95% and 0%
  Population Mitochondria Different-Phenotype (%): 10.53% and 7.1%
  Population Mitotic Cells (%): 95.65% and 76.92%
  Population Normal (%): 100%
  Population Pyknosed Nuclei (%): 20.63% and 12.5%
  Population Tubulin-Different-Phenotype (%): 19.08% and 13.02%
  Total Cell Count: 223 and 208
[4]
  Population Fragmented Nuclei (%): 5.12% and 8.43%
  Population Healthy Nuclei (%): 64.65% and 75.3%
  Population Hoechst High Intensity Objects (%): 0%
  Population Membrane Permeable-Phenotype (%): 7.19% and 2.4%
  Population Mitochondria Different-Phenotype (%): 10.07% and 8%
  Population Mitotic Cells (%): 92.31% and 70.37%
  Population Normal (%): 100%
  Population Pyknosed Nuclei (%): 30.23% and 16.27%
  Population Tubulin-Different-Phenotype (%): 33.09% and 40.8%
  Total Cell Count: 215 and 166
[5]
  Population Apoptotic (%): 0% and 18.75%
  Population Fragmented Nuclei (%): 7.56% and 7.18%
  Population Healthy Nuclei (%): 85.29% and 85.17%
  Population Hoechst High Intensity Objects (%): 0%
  Population Membrane Permeable-Phenotype (%): 0.99% and 1.12%
  Population Mitochondria Different-Phenotype (%): 11.82% and 3.37%
  Population Mitotic Cells (%): 100% and 81.25%
  Population Normal (%): 100%
  Population Pyknosed Nuclei (%): 7.14% and 7.66%
  Population Tubulin-Different-Phenotype (%): 5.42% and 14.04%
  Total Cell Count: 238 and 209
[6]
  Population Apoptotic (%): 27.78% and 30.77%
  Population Fragmented Nuclei (%): 8.23% and 15.18%
  Population Healthy Nuclei (%): 83.98% and 78.01%
  Population Hoechst High Intensity Objects (%): 0%
  Population Mitochondria Different-Phenotype (%): 12.89% and 4.03%
  Population Mitotic Cells (%): 72.22% and 69.23%
  Population Normal (%): 100%
  Population Pyknosed Nuclei (%): 7.79% and 6.81%
  Population Tubulin-Different-Phenotype (%): 17.01% and 47.65%
  Total Cell Count: 231 and 191

## C=CC(=O)N1CCC[C@@H](n2nc(C(=O)Nc3ccc(CC(=O)N(C)C)c(C)c3C)c3c(N)ncnc32)C1
[1]
  Population Fragmented Nuclei (%): 10.1% and 3.17%
  Population Healthy Nuclei (%): 56.73% and 73.02%
  Population Hoechst High Intensity Objects (%): 0%
  Population Membrane Permeable-Phenotype (%): 1.69% and 0.72%
  Population Mitochondria Different-Phenotype (%): 9.32% and 5.8%
  Population Mitotic Cells (%): 97.1% and 80%
  Population Normal (%): 100%
  Population Pyknosed Nuclei (%): 33.17% and 23.81%
  Population Tubulin-Different-Phenotype (%): 14.41% and 5.8%
  Total Cell Count: 208 and 189
[2]
  Population Apoptotic (%): 5.56% and 8.57%
  Population Fragmented Nuclei (%): 8.2% and 7.93%
  Population Healthy Nuclei (%): 62.3% and 70.73%
  Population Hoechst High Intensity Objects (%): 0%
  Population Membrane Permeable-Phenotype (%): 9.65% and 7.76%
  Population Mitochondria Different-Phenotype (%): 11.4% and 13.79%
  Population Mitotic Cells (%): 94.44% and 91.43%
  Population Normal (%): 100%
  Population Pyknosed Nuclei (%): 29.51% and 21.34%
  Population Tubulin-Different-Phenotype (%): 21.93% and 32.76%
  Total Cell Count: 183 and 164
[3]
  Population Apoptotic (%): 18.18% and 16.67%
  Population Fragmented Nuclei (%): 12.88% and 6.53%
  Population Healthy Nuclei (%): 68.24% and 78.39%
  Population Hoechst High Intensity Objects (%): 0%
  Population Membrane Permeable-Phenotype (%): 3.77% and 2.56%
  Population Mitochondria Different-Phenotype (%): 7.55% and 8.33%
  Population Mitotic Cells (%): 81.82% and 83.33%
  Population Normal (%): 100%
  Population Pyknosed Nuclei (%): 18.88% and 15.08%
  Population Tubulin-Different-Phenotype (%): 13.21% and 10.26%
  Total Cell Count: 233 and 199
[4]
  Population Fragmented Nuclei (%): 12.56% and 7.73%
  Population Healthy Nuclei (%): 67.34% and 70.72%
  Population Hoechst High Intensity Objects (%): 0%
  Population Membrane Permeable-Phenotype (%): 8.96% and 3.12%
  Population Mitochondria Different-Phenotype (%): 9.7% and 14.06%
  Population Mitotic Cells (%): 95% and 84.62%
  Population Normal (%): 100%
  Population Pyknosed Nuclei (%): 20.1% and 21.55%
  Population Tubulin-Different-Phenotype (%): 23.13% and 33.59%
  Total Cell Count: 199 and 181
[5]
  Population Apoptotic (%): 13.79% and 22.22%
  Population Fragmented Nuclei (%): 7.48% and 7.76%
  Population Healthy Nuclei (%): 81.1% and 84.02%
  Population Hoechst High Intensity Objects (%): 0%
  Population Membrane Permeable-Phenotype (%): 0.97% and 1.63%
  Population Mitotic Cells (%): 86.21% and 77.78%
  Population Normal (%): 100%
  Population Pyknosed Nuclei (%): 11.42% and 8.22%
  Population Tubulin-Different-Phenotype (%): 5.34% and 12.5%
  Total Cell Count: 254 and 219
[6]
  Population Apoptotic (%): 22.22% and 18.75%
  Population Fragmented Nuclei (%): 7.14% and 11.46%
  Population Healthy Nuclei (%): 84.29% and 80.21%
  Population Hoechst High Intensity Objects (%): 0%
  Population Membrane Permeable-Phenotype (%): 3.39% and 5.84%
  Population Mitochondria Different-Phenotype (%): 12.99% and 3.9%
  Population Mitotic Cells (%): 77.78% and 81.25%
  Population Normal (%): 100%
  Population Pyknosed Nuclei (%): 8.57% and 8.33%
  Population Tubulin-Different-Phenotype (%): 19.21% and 29.22%
  Total Cell Count: 210 and 192

## Cc1c(-c2cc(-c3ccccc3Cl)no2)cnn1C1CCNCC1.Cl
[1]
  Population Fragmented Nuclei (%): 12.32% and 5.31%
  Population Healthy Nuclei (%): 58.77% and 79.2%
  Population Hoechst High Intensity Objects (%): 0%
  Population Membrane Permeable-Phenotype (%): 4.03% and 3.91%
  Population Mitochondria Different-Phenotype (%): 17.74% and 8.94%
  Population Mitotic Cells (%): 93.44% and 68.57%
  Population Normal (%): 100%
  Population Pyknosed Nuclei (%): 28.91% and 15.49%
  Population Tubulin-Different-Phenotype (%): 32.26% and 22.91%
  Total Cell Count: 211 and 226
[2]
  Population Apoptotic (%): 18.52% and 39.56%
  Population Fragmented Nuclei (%): 8.72% and 4.05%
  Population Healthy Nuclei (%): 41.74% and 54.95%
  Population Hoechst High Intensity Objects (%): 0%
  Population Membrane Permeable-Phenotype (%): 10.99% and 13.93%
  Population Mitochondria Different-Phenotype (%): 46.15% and 28.69%
  Population Mitotic Cells (%): 81.48% and 60.44%
  Population Normal (%): 100%
  Population Pyknosed Nuclei (%): 49.54% and 40.99%
  Population Tubulin-Different-Phenotype (%): 73.63% and 83.61%
  Total Cell Count: 218 and 222
[3]
  Population Apoptotic (%): 8% and 20.83%
  Population Fragmented Nuclei (%): 12.4% and 7.5%
  Population Healthy Nuclei (%): 67.6% and 82.5%
  Population Hoechst High Intensity Objects (%): 0%
  Population Membrane Permeable-Phenotype (%): 4.73% and 1.01%
  Population Mitochondria Different-Phenotype (%): 7.69% and 3.54%
  Population Mitotic Cells (%): 92% and 79.17%
  Population Normal (%): 100%
  Population Pyknosed Nuclei (%): 20% and 10%
  Population Tubulin-Different-Phenotype (%): 33.73% and 29.8%
  Total Cell Count: 250 and 240
[4]
  Population Apoptotic (%): 36.97% and 65.81%
  Population Fragmented Nuclei (%): 10.44% and 3.51%
  Population Healthy Nuclei (%): 24.18% and 28.07%
  Population Hoechst High Intensity Objects (%): 0%
  Population Membrane Permeable-Phenotype (%): 25% and 20.83%
  Population Mitochondria Different-Phenotype (%): 63.64% and 60.42%
  Population Mitotic Cells (%): 63.03% and 34.19%
  Population Normal (%): 100%
  Population Pyknosed Nuclei (%): 65.38% and 68.42%
  Population Tubulin-Different-Phenotype (%): 72.73% and 68.75%
  Total Cell Count: 182 and 171
[5]
  Population Apoptotic (%): 25% and 11.11%
  Population Fragmented Nuclei (%): 10.69% and 10.92%
  Population Healthy Nuclei (%): 83.79% and 85.92%
  Population Hoechst High Intensity Objects (%): 0%
  Population Membrane Permeable-Phenotype (%): 4.12% and 11.48%
  Population Mitochondria Different-Phenotype (%): 9.05% and 0.82%
  Population Mitotic Cells (%): 75% and 88.89%
  Population Normal (%): 100%
  Population Pyknosed Nuclei (%): 5.52% and 3.17%
  Population Tubulin-Different-Phenotype (%): 31.28% and 31.15%
  Total Cell Count: 290 and 284
[6]
  Population Apoptotic (%): 53.41% and 92.06%
  Population Fragmented Nuclei (%): 14.67% and 6.71%
  Population Healthy Nuclei (%): 37.5% and 51.01%
  Population Hoechst High Intensity Objects (%): 0%
  Population Mitochondria Different-Phenotype (%): 43.48% and 21.05%
  Population Normal (%): 100%
  Population Pyknosed Nuclei (%): 47.83% and 42.28%
  Population Tubulin-Different-Phenotype (%): 15.94% and 32.89%
  Total Cell Count: 184 and 149
